Active and inactive are the calls of the source. No cut-off for these calls is given here.
Key:
[1] = test system: Human immunodeficiency virus 1; experiment: Antiviral activity against HIV1 3B infected in human CEM-SS cells assessed as inhibition of virus-induced cytopathic effect after 6 days by MTS assay; assay type: functional, organism-based; details: Human immunodeficiency virus 1, 3B, 144 h
Procedure, shortened: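 CEM-SS cells mixed with pre-titered HIV-1 IIIB (virus control wells lose 70–95% viability) in presence of compound, incubated 6 days; cytoprotection read by MTS or XTT dye reduction. Plates held cell, virus, compound toxicity and colorimetric controls; AZT positive control. EC50 = concentration inhibiting virus replication by 50%.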

[2] = Cytotoxicity against human CEM-SS cells after 6 days by MTS assay; assay type: cell-based; details: read-out: TC50
[3] = Therapeutic index, ratio of TC50 for human CEM-SS cells to EC50 for HIV1 3B; assay type: cell-based; details: read-out: TI
Procedure, shortened: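 TI calculated as TC50/EC50 from the 6-day CEM-SS cytoprotection assay (HIV-1 IIIB; MTS or XTT dye reduction) and matching compound-only toxicity wells.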

[4] = molecular target: Human immunodeficiency virus type 1 reverse transcriptase (Human immunodeficiency virus 1, UniProt Q72547); experiment: Inhibition of HIV 3B reverse transcriptase using [3H]TTP as a tracer by scintillation counting
[5] = molecular target: Human immunodeficiency virus type 1 integrase (Human immunodeficiency virus 1, UniProt Q7ZJM1); experiment: Inhibition of HIV 3B integrase strand transfer activity
Procedure, shortened: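 IN expressed in E. coli BL21(DE3) by IPTG induction. 600 nM IN in HEPES pH 7.5, 10 mM MnCl2, 1 mM DTT, 10% glycerol, BSA, Brij-35 preincubated 10 min at room temperature with inhibitor or DMSO; 50 nM annealed 5'-biotin/3'-cy5 duplex DNA added, 2 h 37 °C. Product captured on streptavidin plate, washed, eluted with formamide, fluorescence read.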

[6] = molecular target: Human immunodeficiency virus type 1 reverse transcriptase (Human immunodeficiency virus 1) (UniProt Q72547); experiment: Inhibition of HIV 3B reverse transcriptase at 100 uM using [3H]TTP as a tracer by scintillation counting
Procedure, shortened: (§1)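 Resin-bound poly(A) template in scintillation format incubated with compound and [3H]-TTP tracer; reaction started by adding RT enzyme, run 3 h at 37 °C, quenched with stop buffer; incorporated [3H]-TTP counted 1 min per sample on a beta counter.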

[7] = molecular target: Human immunodeficiency virus type 1 reverse transcriptase (Human immunodeficiency virus 1) (UniProt Q72547); experiment: Inhibition of HIV 3B reverse transcriptase at 10 uM using [3H]TTP as a tracer by scintillation counting; procedure, shortened: as §1
[8] = test system: Human immunodeficiency virus 1; experiment: Antiviral activity against HIV1 3B infected in human CEM-SS cells assessed as reduction in virus-induced cytopathic effect at 10 uM after 6 days by MTS assay; assay type: functional; design: scale not given: the % may be the effect or the level left

Sequence of Human immunodeficiency virus type 1 integrase (Q7ZJM1 whole entry): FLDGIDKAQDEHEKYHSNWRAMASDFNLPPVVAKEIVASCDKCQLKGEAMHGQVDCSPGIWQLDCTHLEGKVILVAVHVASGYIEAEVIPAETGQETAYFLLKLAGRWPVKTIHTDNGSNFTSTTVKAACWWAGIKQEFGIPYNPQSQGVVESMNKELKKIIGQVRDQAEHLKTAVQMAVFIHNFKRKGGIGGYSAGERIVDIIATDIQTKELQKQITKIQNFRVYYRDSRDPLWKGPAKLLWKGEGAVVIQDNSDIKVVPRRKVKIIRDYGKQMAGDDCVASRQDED

| IC50 [4] [µM] | IC50 [5] [µM] | inhibition [6] [%] | inhibition [7] [%] | Structure (SMILES) | EC50 [1] [µM] | CC50 at 144 h [2] [µM] | selectivity ratio [3] | Activity [8] |
| --- | --- | --- | --- | --- | --- | --- | --- | --- |
| 0.16 | 11 |  |  | CC(C)c1c(Cc2ccccc2)n(COCc2ccc(Cc3cccc(C(=O)/C=C(\O)C(=O)O)c3)cc2)c(=O)[nH]c1=O | 0.46 | > 100 | > 220 |  |
|  | > 100 | 0 | 0 | CC(C)c1c(Cc2ccccc2)[nH]c(=O)n(CCCCCCc2ccc(C(=O)/C=C(\O)C(=O)O)cc2)c1=O |  |  |  | 9% |
| 0.1 | 22 |  |  | Cc1cc(C)cc(Cc2c(C(C)C)c(=O)[nH]c(=O)n2COCc2ccc(Cc3cccc(C(=O)/C=C(\O)C(=O)O)c3)cc2)c1 | 0.17 | 96 | 560 |  |
|  | 8.2 | 100 | 100 | CC(C)c1c(Cc2ccccc2)n(COCCCc2ccc(C(=O)/C=C(\O)C(=O)O)cc2)c(=O)[nH]c1=O |  |  |  | 91% |
|  | > 100 | 0 | 0 | CCc1c(Cc2ccccc2)nc(SCc2ccc(Cc3cccc(C(=O)/C=C(\O)C(=O)O)c3)cc2)[nH]c1=O |  |  |  | inactive |
|  | 7.4 | 100 | 100 | CC(C)c1c(Cc2ccccc2)n(COCCc2ccc(C(=O)/C=C(\O)C(=O)O)cc2)c(=O)[nH]c1=O |  |  |  | 100% |
|  | 12 | 0 | 0 | CC(C)c1c(Cc2ccccc2)[nH]c(=O)n(CCCc2ccc(C(=O)/C=C(\O)C(=O)O)cc2)c1=O |  |  |  | 0.6% |
|  | > 100 | 0 | 0 | CCc1c(Cc2ccccc2)nc(SCc2ccc(C(=O)/C=C(\O)C(=O)O)cc2)[nH]c1=O |  |  |  | inactive |
| 0.71 | 16 |  |  | CCc1c(Cc2ccccc2)n(COCc2ccc(Cc3cccc(C(=O)/C=C(\O)C(=O)O)c3)cc2)c(=O)[nH]c1=O | 0.56 | 32 | 56 |  |
|  | 37 | 0 | 0 | CC(C)c1c(Cc2ccccc2)[nH]c(=O)n(CCCCc2ccc(C(=O)/C=C(\O)C(=O)O)cc2)c1=O |  |  |  | 0% |
| 0.028 | 14 |  |  | CCc1c(Cc2cc(C)cc(C)c2)n(COCc2ccc(Cc3cccc(C(=O)/C=C(\O)C(=O)O)c3)cc2)c(=O)[nH]c1=O | 0.014 | > 100 | > 710 |  |
|  | 8 | 0 | 0 | CC(C)c1c(Cc2ccccc2)[nH]c(=O)n(CCc2ccc(C(=O)/C=C(\O)C(=O)O)cc2)c1=O |  |  |  | 28% |

From ChEMBL document CHEMBL1166013, “Pharmacophore and structure-activity relationships of integrase inhibition within a dual inhibitor scaffold of HIV reverse transcriptase and integrase” (Bioorg Med Chem, 2010)
